Test results from ChEMBL document CHEMBL1157169, “A class of novel nitronyl nitroxide labeling basic and acidic amino acids: synthesis, application for preparing ESR optionally labeling peptides, and bioactivity investigations” (Bioorg Med Chem, 2008).
pEC50: −log10 of the molar value.

Tests used:
[1] = system: Aorta; assay: Nitric oxide radical scavenging activity in rat aortic strip assessed as inhibition of acetylcholine-induced vasorelaxation at 10 uM; format: functional, tissue-based
[2] = system: Aorta; assay: Nitric oxide radical scavenging activity in rat aortic strip assessed as inhibition of acetylcholine-induced vasorelaxation at 1 uM; format: functional, tissue-based
[3] = system: Aorta; assay: Nitric oxide radical scavenging activity in rat aortic strip assessed as inhibition of acetylcholine-induced vasorelaxation at 100 uM; format: functional, tissue-based
[4] = Aqueous stability assessed as decomposition time at pH 2.0; format: physicochemical; details: buffer
Method in brief: (§1)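 Each sample dissolved in aqueous solution at pH 2.0, 7.4 or 11.5 (final 10^-2 mM) and held at room temperature for up to 200 h. Decomposition followed by TLC (CHCl3/CH3OH, 20:1). Value is the time at which decomposition appeared.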

[5] = Aqueous stability assessed as decomposition time at pH 7.4; format: physicochemical; details: buffer; method in brief: as §1
[6] = Aqueous stability assessed as decomposition time at pH 11.5; format: physicochemical; details: buffer; method in brief: as §1
[7] = system: PC-12; assay: Radical scavenging activity in rat PC12 cells assessed as inhibition of nitric oxide radical-induced cell damage by MTT assay; format: functional, cell-based
Method in brief: (§2)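 PC12 cells grown in DMEM with 10% heat-inactivated horse serum, 5% FBS and 1.0 mM pyruvate at 37 °C, 5% CO2. Seeded at 20,000 cells/well on poly-L-lysine and attached 24 h. Pretreated 1 h with 12.5–200 µM compound. Damage induced by SNP 2 mM for 2 h (NO), H2O2 1 mM for 1 h, or H2O2 1 mM/Fe(II) 30 µM for 1 h (·OH). Media replaced, cells incubated 14 h, survival measured by MTT.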

[8] = system: PC-12; assay: Radical scavenging activity in rat PC12 cells assessed as inhibition of hydrogen peroxide radical-induced cell damage by MTT assay; format: functional, cell-based; method in brief: as §2
[9] = system: Blood; assay: Inhibition of 10 uM adenosine diphosphate-induced platelet aggregation in rabbit blood; format: functional, Oryctolagus cuniculus
Method in brief: (§3)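 Platelet-rich plasma made by centrifuging normal rabbit blood anticoagulated with sodium citrate (3.8% final). Platelets adjusted to 2×10^5/µl with autologous plasma. Aggregation induced by PAF or ADP (final 10^-5–10^-7 M) and read by turbidimetry in an aggregometer. Maximal aggregation rate (Am%) taken as peak height of the curve.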

[10] = system: Blood; assay: Inhibition of 1 uM adenosine diphosphate-induced platelet aggregation in rabbit blood; format: functional, Oryctolagus cuniculus; method in brief: as §3
[11] = system: Blood; assay: Inhibition of 0.1 uM adenosine diphosphate-induced platelet aggregation in rabbit blood; format: functional, Oryctolagus cuniculus; method in brief: as §3
[12] = system: Blood; assay: Inhibition of 10 uM platelet activating factor-induced platelet aggregation in rabbit blood; format: functional, Oryctolagus cuniculus; method in brief: as §3
[13] = system: Blood; assay: Inhibition of 1 uM platelet activating factor-induced platelet aggregation in rabbit blood; format: functional, Oryctolagus cuniculus; method in brief: as §3
[14] = system: Blood; assay: Inhibition of 0.1 uM platelet activating factor-induced platelet aggregation in rabbit blood; format: functional, Oryctolagus cuniculus; method in brief: as §3
[15] = system: Rattus norvegicus; assay: Antithrombotic activity in Wistar rat assessed as wet thrombus weight at 5 umol/kg; format: functional
Method in brief: (§4)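 Male Wistar rats (250–300 g) anesthetized with pentobarbital sodium (80.0 mg/kg, ip). The right carotid artery and left jugular vein were cannulated via a polyethylene tube containing a thread, filled with NS or compound dissolved in NS (vehicle NS). Blood shunted 15 min. The thread was weighed wet, then after 2 weeks in a desiccator weighed dry. n = 10, ANOVA.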

[16] = system: Plasma; assay: Thrombolytic activity in rabbit plasma assessed as euglobulin clot lysis time at 4.5 uM; format: functional, Oryctolagus cuniculus
Method in brief: (§5)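 Rabbit plasma diluted 1:20 in water and precipitated at pH 5.7 with 0.25% acetic acid for 30 min at 4 °C. Centrifuged at 2000g for 15 min. […] Sample added and time to clot lysis recorded.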

[17] = species on record: Oryctolagus cuniculus; assay: Thrombolytic activity against rabbit fibrinogen assessed as fibrinogen lysis area at 4.5 uM
Method in brief: (§6)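 Equal volumes of 0.3% rabbit fibrinogen and 0.95% agarose in 50 mM sodium barbiturate buffer (pH 7.8), coagulated with thrombin (100 IU/mL). After 30 min at 4 °C, 5 mm wells were punched and 30 µl of sample in NS added per well. Plates incubated and lysis area measured in mm². ANOVA.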

[18] = system: Rattus norvegicus; assay: Thrombolytic activity in Wistar rat assessed as reduction in thrombus weight at 10 umol/kg; format: functional
Method in brief: (§7)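 Male Wistar rats (200–300 g) anesthetized with pentobarbital sodium (80.0 mg/kg, ip). A steel helix was left 15 min in 1.0 ml carotid artery blood, and the helix with thrombus was weighed. It was placed in a polyethylene tube filled with heparin sodium (50 IU/ml NS) inserted into the left jugular vein. Heparin was injected, then compound dissolved in NS. Read-out is reduction in thrombus weight.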

[19] = system: Rattus norvegicus; assay: Antithrombotic activity in Wistar rat assessed as dry thrombus weight at 5 umol/kg
[20] = system: Rattus norvegicus; assay: Antithrombotic activity in Wistar rat assessed as wet thrombus weight at 20 mg/kg; format: functional; method in brief: as §4
[21] = system: Rattus norvegicus; assay: Antithrombotic activity in Wistar rat assessed as dry thrombus weight at 20 mg/kg; format: functional; method in brief: as §4
[22] = system: PC-12; assay: Radical scavenging activity in rat PC12 cells assessed as inhibition of hydroxyl radical-induced cell damage by MTT assay; format: functional, cell-based; method in brief: as §2
[23] = system: Plasma; assay: Thrombolytic activity in rabbit plasma assessed as euglobulin clot lysis time at 2.2 uM; format: functional, Oryctolagus cuniculus; method in brief: as §5
[24] = system: Plasma; assay: Thrombolytic activity in rabbit plasma assessed as euglobulin clot lysis time at 1.1 uM; format: functional, Oryctolagus cuniculus; method in brief: as §5
[25] = species on record: Oryctolagus cuniculus; assay: Thrombolytic activity against rabbit fibrinogen assessed as fibrinogen lysis area at 2.2 uM; method in brief: as §6
[26] = species on record: Oryctolagus cuniculus; assay: Thrombolytic activity against rabbit fibrinogen assessed as fibrinogen lysis area at 1.1 uM; method in brief: as §6
[27] = system: Rattus norvegicus; assay: Thrombolytic activity in Wistar rat assessed as reduction in thrombus weight at 5 umol/kg; format: functional; method in brief: as §7
[28] = system: Rattus norvegicus; assay: Thrombolytic activity in Wistar rat assessed as reduction in thrombus weight at 2.5 umol/kg; format: functional; method in brief: as §7

CC1(C)N(O)C(c2ccc(OCC(=O)O)cc2)=[N+]([O-])C1(C)C
inhibition [1]: 72.4%
inhibition [2]: 25.3%
inhibition [3]: 99%
Time [4]: > 200 h
Time [5]: > 200 h
Time [6]: > 200 h
pEC50 [7]: 4.03
pEC50 [8]: 4.50
inhibition (INH) [9]: 51.98%
inhibition (INH) [10]: 50.65%
inhibition (INH) [11]: 49.33%
inhibition (INH) [12]: 53.8%
inhibition (INH) [13]: 51.4%
inhibition (INH) [14]: 52.45%
Activity [15]: 38.76 mg
Time [16]: 223.11 min
Activity [17]: 26.6 mm2
Activity [18]: 12.11 mg
dry thrombus weight [19]: 6.67 mg

CC(=O)Oc1ccccc1C(=O)O [ASPIRIN]
Activity [20]: 24.16 mg
Activity [21]: 4.04 mg

C[C@H](NC(=O)[C@@H]1CCCN1)C(=O)N[C@@H](CCCCNC(=O)COc1ccc(C2=[N+]([O-])C(C)(C)C(C)(C)N2O)cc1)C(=O)O
inhibition [1]: 73.9%
inhibition [2]: 26.6%
inhibition [3]: 99.1%
pEC50 [7]: 4.05
pEC50 [8]: 4.54
pEC50 [22]: 4.00
Time [16]: 102.95 min
Time [23]: 128.8 min
Time [24]: 149 min
Activity [17]: 234 mm2
Activity [25]: 216 mm2
Activity [26]: 197 mm2
Activity [18]: 24.2 mg
Activity [27]: 15.38 mg
Activity [28]: 11.06 mg
